# Results: ChEMBL document CHEMBL3853360, “Combined Interactions with I1-, I2-Imidazoline Binding Sites and α2-Adrenoceptors To Manage Opioid Addiction” (ACS Med Chem Lett, 2016)
# Tests used:
# [1] = Displacement of [3H]-2-BFI from I2 receptor imidazoline binding site in Sprague-Dawley rat brain membranes after 30 mins by liquid scintillation counting; assay type: cell membranes, Membrane
# Outline: (§1)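 Radioligand competition binding with pKi determined by displacement. I1 sites: [125I]-p-iodoclonidine on rat kidney membranes. I2 sites: [3H]-2-BFI on rat brain membranes. α2-ARs: [3H]-RX821002 on rat brain membranes.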
# [2] = biological target: T1, Alpha-2C adrenergic receptor (Homo sapiens, UniProt P18825); assay: Agonist activity at human alpha2c-AR expressed in CHO cells assessed as rate of acidification after 240 mins by cytosensor microphysiometric analysis; assay type: cell-based
# T1 sequence (P18825 whole entry): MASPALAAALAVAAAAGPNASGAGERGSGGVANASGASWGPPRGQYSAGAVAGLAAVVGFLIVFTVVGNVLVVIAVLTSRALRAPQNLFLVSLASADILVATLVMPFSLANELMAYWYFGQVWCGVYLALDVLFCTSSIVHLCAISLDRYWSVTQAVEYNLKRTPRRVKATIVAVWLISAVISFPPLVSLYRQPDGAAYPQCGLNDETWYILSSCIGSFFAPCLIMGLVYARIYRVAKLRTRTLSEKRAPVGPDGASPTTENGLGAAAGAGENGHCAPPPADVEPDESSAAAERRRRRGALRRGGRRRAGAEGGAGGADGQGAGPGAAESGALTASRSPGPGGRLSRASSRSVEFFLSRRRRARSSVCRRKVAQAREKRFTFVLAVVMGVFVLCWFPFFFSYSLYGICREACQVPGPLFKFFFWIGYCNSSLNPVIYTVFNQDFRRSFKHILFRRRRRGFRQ
# Outline: (§2)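 Functional assay in CHO cells stably expressing a single human α2-AR subtype (α2A, α2B or α2C), read on a Cytosensor microphysiometer. Outputs are pEC50, intrinsic activity and, for antagonism, pKb. Intrinsic activity is expressed as a fraction of the full agonist (−)-noradrenaline, set at 1. Values are mean ± SEM of 3–5 separate experiments.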
# [3] = Reduction in morphine dependence expression in CD1 mouse assessed as inhibition of naloxone-precipitated jumping at 5 mg/kg, ip administered acutely 15 mins prior to naloxone challenge relative to control; assay type: functional, organism-based
# [4] = biological target: T2, Alpha-2A adrenergic receptor (Homo sapiens) (UniProt P08913); assay: Antagonist activity at human alpha2a-AR expressed in CHO cells assessed as inhibition of (-)-noradrenaline-induced acidification rate after 240 mins by cytosensor microphysiometric analysis; assay type: cell-based; outline: as §2
# T2 sequence (whole entry): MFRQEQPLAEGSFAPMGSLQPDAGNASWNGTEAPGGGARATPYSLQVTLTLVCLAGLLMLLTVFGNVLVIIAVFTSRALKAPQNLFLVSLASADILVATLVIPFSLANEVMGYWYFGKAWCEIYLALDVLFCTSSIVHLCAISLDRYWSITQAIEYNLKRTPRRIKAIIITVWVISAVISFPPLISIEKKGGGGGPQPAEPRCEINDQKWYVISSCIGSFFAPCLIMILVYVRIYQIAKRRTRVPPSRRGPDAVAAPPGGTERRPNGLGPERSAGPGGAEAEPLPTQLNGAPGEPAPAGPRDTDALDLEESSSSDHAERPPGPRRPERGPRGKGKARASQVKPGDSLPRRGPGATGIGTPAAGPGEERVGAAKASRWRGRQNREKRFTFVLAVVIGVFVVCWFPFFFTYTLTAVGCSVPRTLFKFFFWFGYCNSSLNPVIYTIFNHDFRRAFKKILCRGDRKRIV
# [5] = tested on: Mus musculus; assay: Reduction in morphine dependence acquisition in CD1 mouse assessed as inhibition of naloxone-precipitated teeth chattering frequency at 5 to 10 mg/kg, ip administered 15 mins prior to each morphine challenge relative to control; assay type: functional
# Outline: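 Mice received i.p. test compound (5 or 10 mg/kg) 15 min before each of repeated morphine injections, with vehicle and morphine-only controls. Withdrawal was then precipitated with naloxone. Jumping frequency and somatic signs (rearing, forepaw tremor, teeth chattering; summed frequency) were scored and compared with the morphine group. Data are mean ± SEM of 6–10 animals.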
# [6] = biological target: T3, Adrenergic receptor alpha-2 (Rattus norvegicus, UniProt P22086+P19328+P22909); assay: Displacement of [3H]-RX 821002 from alpha2-AR in Sprague-Dawley rat brain membranes after 30 mins by liquid scintillation counting; assay type: cell membranes, Membrane; outline: as §1
# T3 sequence (P22086 whole entry): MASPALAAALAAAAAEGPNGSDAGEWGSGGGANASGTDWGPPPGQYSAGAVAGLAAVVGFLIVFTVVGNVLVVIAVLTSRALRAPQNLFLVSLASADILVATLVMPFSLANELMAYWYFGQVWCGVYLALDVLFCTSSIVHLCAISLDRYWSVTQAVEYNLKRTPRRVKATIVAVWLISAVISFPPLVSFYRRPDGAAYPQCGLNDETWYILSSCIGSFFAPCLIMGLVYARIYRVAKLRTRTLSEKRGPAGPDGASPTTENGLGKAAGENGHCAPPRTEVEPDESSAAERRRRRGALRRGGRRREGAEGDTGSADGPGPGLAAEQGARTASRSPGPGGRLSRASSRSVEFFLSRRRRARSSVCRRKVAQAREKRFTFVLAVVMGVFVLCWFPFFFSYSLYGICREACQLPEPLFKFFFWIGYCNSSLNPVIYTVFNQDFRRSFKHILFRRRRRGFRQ
# T3 sequence (P19328 whole entry): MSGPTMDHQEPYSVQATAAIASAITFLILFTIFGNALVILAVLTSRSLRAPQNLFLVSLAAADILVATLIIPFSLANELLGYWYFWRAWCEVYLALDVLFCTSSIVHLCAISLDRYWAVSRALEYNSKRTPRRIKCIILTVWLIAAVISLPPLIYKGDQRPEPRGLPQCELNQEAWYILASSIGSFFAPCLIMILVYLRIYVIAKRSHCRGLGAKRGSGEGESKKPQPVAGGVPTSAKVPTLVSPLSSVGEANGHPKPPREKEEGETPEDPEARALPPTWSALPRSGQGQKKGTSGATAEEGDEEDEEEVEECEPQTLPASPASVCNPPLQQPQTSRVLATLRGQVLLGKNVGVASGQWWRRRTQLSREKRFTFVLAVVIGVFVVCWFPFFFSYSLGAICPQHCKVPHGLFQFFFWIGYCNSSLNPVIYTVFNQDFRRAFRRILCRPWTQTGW
# T3 sequence (P22909 whole entry): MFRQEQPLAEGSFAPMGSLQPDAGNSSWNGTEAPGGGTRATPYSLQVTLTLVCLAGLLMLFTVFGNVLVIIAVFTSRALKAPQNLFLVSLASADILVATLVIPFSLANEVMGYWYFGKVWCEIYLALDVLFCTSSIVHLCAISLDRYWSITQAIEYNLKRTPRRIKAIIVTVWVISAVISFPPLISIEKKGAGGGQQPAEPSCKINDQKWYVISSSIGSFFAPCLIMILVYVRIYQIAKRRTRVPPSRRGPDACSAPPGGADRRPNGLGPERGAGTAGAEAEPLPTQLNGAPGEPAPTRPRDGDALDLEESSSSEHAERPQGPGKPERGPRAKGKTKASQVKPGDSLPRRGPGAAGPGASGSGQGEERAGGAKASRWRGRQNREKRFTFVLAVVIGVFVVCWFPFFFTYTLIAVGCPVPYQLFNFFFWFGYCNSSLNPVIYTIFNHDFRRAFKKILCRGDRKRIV
smiles,measurement,setting,value
Cc1ccccc1NCC1=NCCN1,pKi,[1],8.06
same,EC50,[2],21.9 nM
same,inhibition,[3],96%
same,pKb,[4],7.58
same,inhibition (INH),[5],80%
same,pKi,[6],7.73
